The values below come from the EternaBench riboswitch data.

The data set has as its system MS2 coat protein. The data set can be described thus: apparent Kd, MS2 coat protein; higher = weaker binding; RNA-MaP array; FMN 200 µM where present. Put shortly: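 Stalled E. coli RNA polymerase produced the designs on Illumina sequencing-chip clusters. SNAP-549-labelled MS2 coat protein was added from 0.7 or 1.5 nM, doubling to 3 µM, without and then with constant ligand, in 100 mM Tris-HCl pH 7.5, 80 mM KCl, 4 mM MgCl2, BSA, DTT, yeast tRNA and Tween-20. The apparent Kd is the median of filtered per-cluster fits of green signal normalised to red-channel RNA signal and control-cluster median Fmax.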

The mark [1] stands for this setting: designed as: OFF switch for flavin mononucleotide, no ligand.
[2] abbreviates: ligand present: flavin mononucleotide, designed as: OFF switch for flavin mononucleotide.
Setting [3] is: designed as: ON switch for flavin mononucleotide, no ligand.
Where [4] appears, read: ligand present: flavin mononucleotide, designed as: ON switch for flavin mononucleotide.

As a reminder, the apparent Kd is the concentration giving half-maximal binding under the conditions of the assay.

In the case of “UAAUCGUUGCAGAAGGUUAUUAUUAUAACGUGACACUUAACAUGAGGAUCACCCAUGUUUUUUAUGAAGGAUAUGCAACGGUAG”, the “apparent Kd” value is 7.07 nM under setting [1] and 7.29 nM under setting [2].

On to “CGUUAAUAUCGAGGAUAUGUCUAGACACAUGAGGAUCACCCAUGUAUGUGUAUAGAAGGCGAUAUUAACAGCAUGUUACAUGCC”, for which the “apparent Kd” value reads like this: under setting [3], 45.5 nM; under setting [4], 16.3 nM.

Regarding “CUGUUAUAGGUCCAGAAUUACAACAUGAGGAUCACCCAUGUGCAGGAUAUCGGGUUGAUAGGCGCCGAGAAGGGCAUAGUCACG”, the “apparent Kd” value by setting is: under setting [1], 64.5 nM; under setting [2], 106 nM.

With “UGGUGUGAAGGAUAUACAUGAGGAUCACCCAUGUAUGAGGUGUGUGUUGAGGUGGAGGGUAGAAGGUCAGGUGG”, the “apparent Kd” value under setting [1] came out at 30.1 nM and the “apparent Kd” value under setting [2] is 30.6 nM.

Regarding “GCACUUCGGCAGAAGGGACUAUGGGUAUGGUAGUCAGGAUAUGCAGGGUGGGCGUUUCACAUGAGGAUCACCCAUGUAGGACCA”, the “apparent Kd” value by setting is: under setting [3], 15.1 nM; under setting [4], 8.52 nM.

With “UAAAAGCUAGGAUAUACAUGAGGAUCACCCAUGUAAUCUCUCACUUACACGGAGGAUCGUAGAAGGAGCACAAA”, the “apparent Kd” value under setting [1] was found to be 21.7 nM and the “apparent Kd” value under setting [2] stood at 55.6 nM.

Regarding “CAUGUCCUCACAGGAUAUGCUGGACUUUGUCCAGCAGAAGGGUGUUAACAUGAGGAUCACCCAUGUGGACAUGAUAUAUUUAAU”, the “apparent Kd” value under setting [3] was found to be 933 nM and the “apparent Kd” value under setting [4] came to 69.8 nM.

Take “UCUCGUGUUCAGAAGGGCAAUCAACGAACAUGAGGAUCACCCAUGUUCUGCAGGAUAUGAACGGGUGGGAGCCCUGCGAAGGGA”: the “apparent Kd” value is 167 nM under setting [3] and 25.5 nM under setting [4].

For the sequence “UGUGUGUGGCAGGAUAUUCCGGUCGUUGGUCGGGAAGAAGGGUCUACAUGAGGAUCACCCAUGUGACCGGUUGG”, the “apparent Kd” value by setting is: under setting [1], 25.6 nM; under setting [2], 26.2 nM.

For the sequence “UGGUAAUAGGGAGGAUAUGGGAAGAUACAUGAGGAUCACCCAUGUUUAAGAAUGCCGAGAGGCAACUAGAAGGCCCUAGUACCU”, the “apparent Kd” value by setting is: under setting [3], 468 nM; under setting [4], 19.6 nM.

In the case of “UUAUUAAAUGUAGGAUAUGCAUAUUAUUAUUAUGCAGAAGGACAUGAGGAUCACCCAUGUAUAUUAUUAUUAUAUAUUAUAUAU”, the “apparent Kd” value is, setting by setting: under setting [1], 32.5 nM; under setting [2], 71.3 nM.

For “CUGGAAGUCACAGGAUAUCCGGACACAUGUCCAGGAGAAGGGUGAGUAGUUUCACAUGAGGAUCACCCAUGUGGCGGUUCCAGA”, the “apparent Kd” value amounted to 264 nM under setting [3] and 21.2 nM under setting [4].

Turning to “UAAGGGUAAUGAGGAUAUAACGGGUGACAUGAGGAUCACCCAUGUGGUUUGUUAUGGUCGAGCCGUUAGAAGGCAUUGUAAGCA”, the “apparent Kd” value runs as follows: under setting [1], 1070 nM; under setting [2], 1120 nM.

With “UCCGCGGACAUAGGAUAUACUGCGAAAUUUCUAGUAGAAGGGUGACCGCACGUGCGAACUGUACAUGAGGAUCACCCAUGUACU”, the “apparent Kd” value under setting [3] worked out at 21.4 nM and the “apparent Kd” value under setting [4] is 23.1 nM.

Turning to “CGUUGGUUAGGAUAUAGCCUCCUGGUGGGAAGGCCGGGUGGCUAGAAGGAACAUGAGGAUCACCCAUGUAUGGA”, the “apparent Kd” value under setting [1] is 62.6 nM and the “apparent Kd” value under setting [2] is 33.3 nM.

In the case of “AAAUGGGCGUAGGAUAUGAGAUGGUCUAGCAGCUCAGAAGGACGCACAUGAGGAUCACCCAUGUGAUCGGACUA”, under setting [2], the “apparent Kd” value is 224 nM.

“UAUACACAUGAGGAUCACCCAUGUGAGGAUAUGUACAACAACCCGACGGUGUUGUUGUACAGAAGGCACAAAUA”: the “apparent Kd” value runs as follows: under setting [1], 80.2 nM; under setting [2], 59.8 nM.

With “CGGUUAUAUCGAGGAUAUAAGUCUAGGACAUGAGGAUCACCCAUGUAUGUCUUAGAAGGCGAUAUAACCAGCCUGUUACAGGCA”, the “apparent Kd” value is, setting by setting: under setting [3], 29.3 nM; under setting [4], 6.32 nM.

For the sequence “AGCUGGUAGAGAGGAUAUCAUGUGCUGACAUGAGGAUCACCCAUGUAGGGACGUCGGUCCAAUUAUGAGAAGGCUCUACCAGCA”, the “apparent Kd” value under setting [3] came to 80.5 nM and the “apparent Kd” value under setting [4] was 48.2 nM.

On to “CGCAGCGCAGGAUAUACAUGAGGAUCACCCAUGUACUGGCUCGGCACAGGGUCUCAAGGUAGAAGGGUGCAAAU”, for which the “apparent Kd” value came out at 22.6 nM under setting [1] and 23.1 nM under setting [2].

Regarding “UUUUUGUCAGGAUAUGAGUAGUAGAACAAUAGUACUACUACUCAGAAGGGACAUGAGGAUCACCCAUGUUCCUC”, the “apparent Kd” value reads like this: under setting [1], 15.2 nM; under setting [2], 54.1 nM.

“UUUUUAUUUAUAGGAUAUGGAAACAUGAGGAUCACCCAUGUAUGAUAAGAUAAAUUAUGAUGUGGCCAGAAGGAUAUUAUUUUU”: the “apparent Kd” value by setting is: under setting [3], 31.3 nM; under setting [4], 43.7 nM.

Take “UUAUUAUGUGUAGGAUAUGCAUAUUAUUAUUAUGCAGAAGGACAUGAGGAUCACCCAUGUAUAUUAUUAUUAUAUAUUAUAUAU”: the “apparent Kd” value reads like this: under setting [1], 30.9 nM; under setting [2], 46.2 nM.

As to “GGCUUCUUCACAGGAUAUGGUUUUUUAAGUAUACAUGAGGAUCACCCAUGUCCAGAAGGGUGAGGGUCCGGCGUACAGUGUCGG”, the “apparent Kd” value was 645 nM under setting [3] and 30.4 nM under setting [4].

On to “UAAUUUAUACAGAAGGGAAACAUGAGGAUCACCCAUGACAUGAGGAUCACCCAUGUUUAAUUAUUUCAGGAUAUGUAAAAUAAU”, for which the “apparent Kd” value is 159 nM under setting [3] and 70.5 nM under setting [4].

For the sequence “GCCUCACAUGAGGAUCACCCAUGUCAGGAUAUCUCAGCCUCACAUCAAACAAGGCUUCAGAGAAGGGACGUAAA”, the “apparent Kd” value is, setting by setting: under setting [1], 37.4 nM; under setting [2], 77.4 nM.

For the sequence “UUUUAACAUGAGGAUCACCCAUGUCGUUCAAAUCAAGGAUAUCAGGCGUGUGCACACGCCUGAGAAGGUGAAUCUC”, the “apparent Kd” value reads like this: under setting [3], 135 nM; under setting [4], 320 nM.

Take “CCUAAGGACACAGGAUAUAGCGUGGUGGCUGGGCUCCAACGGCGAGUGGCGCUAGAAGGGUGACCACAUGAGGAUCACCCAUGU”: the “apparent Kd” value is, setting by setting: under setting [3], 537 nM; under setting [4], 214 nM.

For the sequence “UUACUAUAACAGAAGGCUAGAUAAUAUAUAAAUGGAGGAUAUGUUACAUGAGGAUCACCCAUGUUUCACCCACAUGAGGAUCAC”, the “apparent Kd” value under setting [1] stood at 16.4 nM and the “apparent Kd” value under setting [2] amounted to 52.2 nM.

With “CGGAGACAUGAGGAUCACCCAUGUCGUCGUCACAGAGGAUAUGGGAGCGUCAGGGACGCAUCAGAAGGCUGAAAGC”, the “apparent Kd” value under setting [3] came out at 32.5 nM and the “apparent Kd” value under setting [4] came to 19.1 nM.

In the case of “UCGCUGCGAGGAUAUACAUGAGGAUCACCCAUGUGCGGGUCCGGGUCUUCGUCCAUUGGUAGAAGGCGCAGUGA”, the “apparent Kd” value under setting [1] stood at 45.3 nM and the “apparent Kd” value under setting [2] was 554 nM.

On to “GACUGCUGAGGAUAUACAUGAGGAUCACCCAUGUGCUUCAGCUACGAAAGUAGCAUUGGUAGAAGGUAGUAGUC”, for which the “apparent Kd” value worked out at 12.4 nM under setting [1] and 22.4 nM under setting [2].

“AUCGUGCUAGGAUAUACAGACGGGUGUAGACGUGCAGGCAAACAUGAGGAUCACCCAUGUAGAAGGAGUAGUUA”: the “apparent Kd” value reads like this: under setting [1], 159 nM; under setting [2], 88.8 nM.

As for “UUUUACGCAGGAUAUACAUUUUUUUUAUUAUCCUCAUUAUUACAUGAGGAUCACCCAUGUAGAAGGGCGAUUUU”, the “apparent Kd” value under setting [1] is 75.7 nM and the “apparent Kd” value under setting [2] amounted to 99.7 nM.

For “UAAUAAUAAUAAUAAUGGACGAUACAUGAGGAUCACCCAUGUAAGGAUAUGCAGUGGAAUACACUGCAGAAGGUACAUACGUCC”, the “apparent Kd” value amounted to 15.7 nM under setting [1] and 23 nM under setting [2].

On to “GGUCCACAUGAGGAUCACCCAUGUUAGGAUAUCUCGCCCGAGUCCAUAUGGGCCGGGCAGAGAAGGAAUGUGAA”, for which the “apparent Kd” value stood at 21 nM under setting [1] and 22.6 nM under setting [2].

“UGUUAAUAUCGAGGAUAUGUCUAGACACAUGAGGAUCACCCAUGUAUGUGUAUAGAAGGCGAUAUUAACAGCAUGUUACAUGCC”: the “apparent Kd” value is, setting by setting: under setting [3], 37.1 nM; under setting [4], 17.7 nM.

In the case of “UUGAGGUCAGGAUAUGCAUGGCGGGACUUGCGUCGUGGCGUGGAGAAGGGACAUGAGGAUCACCCAUGUGGAGC”, the “apparent Kd” value under setting [1] was 55.6 nM and the “apparent Kd” value under setting [2] turned out to be 62 nM.

With “GGUAUGUGAGGAUAUGGGAUUGUAGACAUGAGGAUCACCCAUGUCAUGUCCGAUCAUUGCCCAGAAGGUAUCCGCU”, the “apparent Kd” value by setting is: under setting [1], 25.6 nM; under setting [2], 27.1 nM.

Turning to “CCAAGAAUAGGAUAUACACGAUGUCAGCUUCUAUACAUCGCACAUGAGGAUCACCCAUGUAGAAGGGUUCUCUC”, the “apparent Kd” value by setting is: under setting [1], 735 nM; under setting [2], 823 nM.

With “GUAGCAUACCGAGGAUAUUCAGGGCAUAAAUAAACAUGAGGAUCACCCAUGUGGCGAAAGCCUAGGGAGAAGGCGGAAUGCUAC”, the “apparent Kd” value is 18.5 nM under setting [3] and 15.3 nM under setting [4].

As to “GCGCUUAUACAGAAGGCCAUAUACAUGAGGAUCACCCAUGUCGAAUCUUGGAGGAUAUGUUAUUAAUUACACGCAGAUGAGCGC”, the “apparent Kd” value is 15.8 nM under setting [3] and 6.19 nM under setting [4].

For the sequence “UUACUCAUGUAAGGAUAUGUAGCCGAAACGGCUGCAGAAGGUACUAAAAUACAUGAGGAUCACCCAUGUCUUUUUAAUUUAGAC”, the “apparent Kd” value under setting [3] was 216 nM and the “apparent Kd” value under setting [4] was 50.9 nM.

Turning to “AGAAAGAAGCAAGGAUAUUGUAAGGUUAAUGUACAAGAAGGUGCUGUUUAUGUCUCUUAACAUGAGGAUCACCCAUGUAUUGGU”, the “apparent Kd” value turned out to be 52.6 nM under setting [3] and 44.1 nM under setting [4].

As for “GGGCACAAAGGAUAUACAUGAGGAUCACCCAUGUUCACCACAACAUGUUACUGCCCAAGUAGAAGGUUGGCCCA”, the “apparent Kd” value worked out at 38.7 nM under setting [1] and 288 nM under setting [2].

For the sequence “AGUCAUACAGGAUAUACAUGAGGAUCACCCAUGUAUAUCCAAAAAAAAUGAUCCUCAUGUAGAAGGGUAUGACA”, the “apparent Kd” value is, setting by setting: under setting [1], 15.9 nM; under setting [2], 10.5 nM.

Regarding “UGGUAGGGAGGAUAUCGGAGACCAAACAUGAGGAUCACCCAUGUGCCAUCCCGUGUAUCUUGAGAAGGUUCUACCA”, the “apparent Kd” value under setting [1] is 14.8 nM and the “apparent Kd” value under setting [2] was determined as 23.4 nM.

In the case of “CUCCUACAUGAGGAUCACCCAUGUCAGGAUAUCUCAGUGGCGCCUAAAUGUGCCACCCAGAGAAGGGACGUGCA”, the “apparent Kd” value stood at 11.6 nM under setting [1] and 15.3 nM under setting [2].
